Results taken from ChEMBL document CHEMBL1124442, “Potential antitumor agents. 58. Synthesis and structure-activity relationships of substituted xanthenone-4-acetic acids active against the colon 38 tumor in vivo” (1989).
Activity calls are given as the source filed them.

What was measured:
[1] = Activity against colon adenocarcinoma C38 tumor in mice, after intraperitoneal administration at optimal dose and value ranges from 50 -90 %; assay type: functional, Mus musculus
In short: (§1)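 Colon 38 fragments implanted subcutaneously and grown to 4–8 mm diameter. Single intraperitoneal dose of the sodium salt in 0.2 mL water, escalated at 1.5-fold intervals up to 750 mg/kg or the toxic limit, with at least three mice per dose. Optimal dose is the highest dose with no acute deaths within 24 h. Tumors excised at 24 h, fixed in formalin and stained with H&E. Sections scored against controls: + = 50–90% hemorrhagic necrosis, ++ = >90%.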

P388 [2] = experiment: Inhibition of 10e6 P388 leukemic cells in mice, intraperitoneal administration; assay type: functional, Mus musculus
In short: (§2)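 10⁶ P388 leukemia cells injected intraperitoneally. Drug given intraperitoneally as the sodium salt in 0.2 mL water on days 1, 5 and 9; optimal dose is in mg/kg per day. ILS is the mean percent increase in lifespan over untreated tumor-bearing controls, with ≥20% considered significant. NA means no activity at any dose up to toxic levels.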

[3] = Inhibition of colon adenocarcinoma C38 tumor growth in mice, intraperitoneal administration; assay type: functional, Mus musculus; in short: as §1
P388 [4] = experiment: The average percentage increase in the lifespan of P388 leukemic mice, when compound was administered intraperitoneally; assay type: functional, Mus musculus
In short: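 Mice received 10⁶ P388 leukemia cells ip. Drug was given ip as the sodium salt in 0.2 mL water on days 1, 5 and 9, with doses in mg/kg/day up to toxic levels. ILS is the average percentage increase in lifespan over untreated tumor-bearing controls, and values of ≥20% were taken as significant.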

[5] = Activity against colon adenocarcinoma C38 tumor in mice, after intraperitoneal administration at optimal dose; assay type: functional, Mus musculus; in short: as §1
[6] = Ability of compound (330 mg/kg, single dose) to inhibit growth of Sc colon 38 tumor cells in mice; assay type: functional, Mus musculus
In short: (§3)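 Mice carrying palpable subcutaneous colon 38 tumors, randomized in groups of five. Drug given intraperitoneally in aqueous solution, either as a single dose or as two equal doses 7 days apart. Major and minor tumor axes measured twice weekly from the start of treatment. Volume taken as 0.52x²y. Growth delay in days is relative to untreated controls.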

P388 [7] = experiment: The average percentage increase in the lifespan of P388 leukemic mice, when compound was administered intraperitoneally; NA is Not Active.; assay type: functional, cell-based; conditions: Mus musculus; in short: as §2
P388 [8] = experiment: Optimal dose that inhibits growth of 10e6 P388 leukemic cells in mice, after intraperitoneal administration of the compound; assay type: functional, Mus musculus; in short: as §2
[9] = Activity against colon adenocarcinoma C38 tumor in mice, after intraperitoneal administration at optimal dose.; assay type: functional, Mus musculus; in short: as §1
P388 [10] = experiment: The average percentage increase in the lifespan of P388 leukemic mice, when compound was administered intraperitoneally; NA is Not active; assay type: functional, cell-based; conditions: Mus musculus; in short: as §2
P388 [11] = experiment: The average percentage increase in the lifespan of P388 leukemic mice, when compound was administered intraperitoneally; NA means not active.; assay type: functional, cell-based; conditions: Mus musculus; in short: as §2
[12] = Ability of compound (45 mg/kg, q7dx2) to inhibit growth of Sc colon 38 tumor cells in mice; assay type: functional, Mus musculus; in short: as §3
[13] = Ability of compound (65 mg/kg, q4dx3) to inhibit growth of Sc colon 38 tumor cells in mice; assay type: functional, Mus musculus
In short: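 Subcutaneously implanted colon 38 fragments were grown to 4–8 mm diameter. Mice with palpable tumors were randomized in groups of five and dosed ip with drug in aqueous solution; q4d×3 means three equal doses 4 days apart. Major and minor tumor axes were measured twice weekly from the start of treatment. Volume was calculated as 0.52x²y, and growth delay in days was derived against untreated controls.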

P388 [14] = experiment: The average percentage increase in the lifespan of P388 leukemic mice, when compound was administered intraperitoneally; NA means not active; assay type: functional, cell-based; conditions: Mus musculus; in short: as §2
[15] = Ability of compound (220 mg/kg, q7dx2) to inhibit growth of Sc colon 38 tumor cells in mice; assay type: functional, Mus musculus; in short: as §3
[16] = Ability of compound (100 mg/kg, single dose) to inhibit growth of Sc colon 38 tumor cells in mice; assay type: functional, Mus musculus; in short: as §3

Row | SMILES | Activity [1] | Optimal dose (P388 [2]) | Optimal dose [3] | Activity [5] | ILS (P388 [7]) | other results
1 | Cc1ccc2c(=O)c3ccccc3oc2c1CC(=O)O | 50% | 100 mg/kg | 150 mg/kg | – | – | ILS (P388 [4]): 26%
2 | O=C(O)Cc1cccc2c(=O)cc(-c3ccccc3)oc12 [MITOFLAXONE] | – | 150 mg/kg | 330 mg/kg | >90% | No activity | Growth delay [6]: 17 days
3 | Cc1ccc(CC(=O)O)c2oc3ccccc3c(=O)c12 | 50% | – | 150 mg/kg | – | No activity | Optimal dose (P388 [8]): 100 mg/kg
4 | Cc1ccc2oc3c(CC(=O)O)cccc3c(=O)c2c1 | 50% | 500 mg/kg | 500 mg/kg | – | No activity | –
5 | O=C(O)Cc1c(Cl)ccc2c(=O)c3ccccc3oc12 | – | 150 mg/kg | 500 mg/kg | – | No activity | Activity [9]: >90%
6 | O=C(O)Cc1cccc2c(=O)c3cc([N+](=O)[O-])ccc3oc12 | – | 225 mg/kg | 500 mg/kg | <50% | – | ILS (P388 [10]): inactive
7 | COc1ccc(CC(=O)O)c2oc3ccccc3c(=O)c12 | – | – | 500 mg/kg | <50% | – | –
8 | O=C(O)Cc1cccc2c(=O)c3cccc(O)c3oc12 | – | 150 mg/kg | 750 mg/kg | <50% | – | ILS (P388 [11]): No activity
9 | Cc1cccc2c(=O)c3cccc(CC(=O)O)c3oc12 | – | 30 mg/kg | 45 mg/kg | >90% | – | Growth delay [12]: 13 days; ILS (P388 [4]): 27%
10 | O=C(O)Cc1cccc2c(=O)c3ccc(O)cc3oc12 | 50% | 225 mg/kg | 750 mg/kg | – | No activity | –
11 | COc1ccc2oc3c(CC(=O)O)cccc3c(=O)c2c1 | 50% | 150 mg/kg | 500 mg/kg | – | No activity | –
12 | O=c1[nH]cc(F)c(=O)[nH]1 [FLUOROURACIL] | – | – | – | – | – | Growth delay [13]: 12.5 days
13 | O=C(O)Cc1ccc(O)c2c(=O)c3ccccc3oc12 | – | – | 750 mg/kg | <50% | – | –
14 | COc1cc(CC(=O)O)c2oc3ccccc3c(=O)c2c1 | 50% | 225 mg/kg | 750 mg/kg | – | No activity | –
15 | O=C(O)Cc1cccc2c(=O)c3cccc([N+](=O)[O-])c3oc12 | – | 150 mg/kg | 220 mg/kg | – | – | ILS (P388 [10]): inactive
16 | O=C(O)Cc1cccc2c(=O)c3c(Cl)cccc3oc12 | 50% | 330 mg/kg | 750 mg/kg | – | No activity | –
17 | O=C(O)Cc1cccc2oc3ccccc3c(=O)c12 | – | 500 mg/kg | 500 mg/kg | <50% | No activity | –

Row | SMILES | Activity [1] | Optimal dose (P388 [2]) | Optimal dose [3] | Activity [5] | ILS (P388 [7]) | other results
18 | O=C(O)Cc1cccc2c(=O)c3ccc(Cl)cc3oc12 | 50% | 65 mg/kg | 150 mg/kg | – | No activity | –
19 | Cc1cc(CC(=O)O)c2oc3ccccc3c(=O)c2c1 | 50% | 330 mg/kg | 500 mg/kg | – | No activity | –
20 | O=C(O)Cc1cccc2c(=O)c3cc(Cl)ccc3oc12 | 50% | 150 mg/kg | 500 mg/kg | – | No activity | –
21 | O=C(O)Cc1c(O)ccc2c(=O)c3ccccc3oc12 | – | 500 mg/kg | 500 mg/kg | <50% | No activity | –
22 | O=C(O)Cc1cc(Cl)cc2c(=O)c3ccccc3oc12 | 50% | 150 mg/kg | 330 mg/kg | – | No activity | –
23 | O=C(O)Cc1cccc2c(=O)c3ccccc3oc12 | – | 150 mg/kg | 220 mg/kg | >90% | – | ILS (P388 [14]): inactive; Growth delay [15]: 11 days
24 | COc1ccc2c(=O)c3cccc(CC(=O)O)c3oc2c1 | 50% | 65 mg/kg | 150 mg/kg | – | – | Growth delay [16]: 0 days; ILS (P388 [4]): 28%
25 | O=C(O)Cc1ccc2c(=O)c3ccccc3oc2c1 | – | 225 mg/kg | 500 mg/kg | <50% | No activity | –
26 | O=C(O)Cc1cccc2c(=O)c3cccc(Cl)c3oc12 | – | 65 mg/kg | 150 mg/kg | >90% | – | Growth delay [16]: 5.2 days; ILS (P388 [4]): 34%
27 | Cc1cccc2oc3c(CC(=O)O)cccc3c(=O)c12 | – | 150 mg/kg | 330 mg/kg | <50% | No activity | –
28 | O=C(O)Cc1cc(O)cc2c(=O)c3ccccc3oc12 | – | – | 750 mg/kg | <50% | – | –
29 | COc1cccc2c(=O)c3cccc(CC(=O)O)c3oc12 | 50% | 150 mg/kg | 150 mg/kg | – | – | ILS (P388 [4]): 42%
30 | COc1cccc2oc3c(CC(=O)O)cccc3c(=O)c12 | – | 330 mg/kg | 750 mg/kg | <50% | No activity | –
31 | O=C(O)Cc1ccc(Cl)c2c(=O)c3ccccc3oc12 | – | 220 mg/kg | 330 mg/kg | >90% | No activity | –
32 | O=C(O)Cc1cccc2c(=O)c3cc(O)ccc3oc12 | – | – | 750 mg/kg | <50% | – | –
33 | COc1ccc2c(=O)c3ccccc3oc2c1CC(=O)O | – | 220 mg/kg | 220 mg/kg | <50% | No activity | –
34 | Cc1ccc2c(=O)c3cccc(CC(=O)O)c3oc2c1 | 50% | 100 mg/kg | 220 mg/kg | – | – | ILS (P388 [4]): 24%
